Measured values from different studies.
Each line is one published result; the experiments were not run side by side.
Target: Mitogen-activated protein kinase 1 (MAPK1, Homo sapiens, UniProt P28482)

SMILES	effect on	mode	method	concentration	endpoint	result
Cn1cncc1[C@@](O)(COc1ccc(C#N)cc1-c1ccc(OC(F)(F)F)cc1)c1ccc(C#N)cc1	cell-free assay	–	competition with immobilised ligand	1 µM	remaining binding	91%
Cn1cc(-c2cccc(N3CCc4c(sc5c4CC(C)(C)C5)C3=O)c2CO)cc(Nc2ccncn2)c1=O	enzyme activity	inhibitor	–	1 µM	inhibition	-1%
C[C@@H](O)[C@H](N)C(=O)N1CCC[C@H]1C(=O)N1CCC[C@H]1C(=O)N[C@H](C(N)=O)[C@@H](C)O	enzyme activity	inhibitor	–	30 µM	inhibition	-2%
Nc1ncc(-c2nc(N3CCOCC3)nc(N3CCOCC3)n2)c(C(F)F)n1	binding	–	competition with immobilised ligand	10 µM	remaining binding	98%
C#Cc1n[nH]c2c(-c3cn(C(C)c4ccccn4)c(=O)[nH]c3=O)cc(F)cc12 (stereo not drawn)	enzyme activity	inhibitor	–	1 µM	inhibition	7.2%
N#CC1(c2ccccn2)CCN(Cc2cc(C(=O)O)c(=O)n3ccccc23)CC1	cell-free assay	–	competition with immobilised ligand	1 µM	remaining binding	100%
C#Cc1n[nH]c2c(-c3cn([C@@H](C)c4ccccc4)c(=O)[nH]c3=O)cc(F)cc12	enzyme activity	inhibitor	–	0.1 µM	inhibition	0.5%
Cc1ncc(C)n2nc(/C=C/c3nc(N4CCCC4)cc(N4CCOCC4)n3)nc12	enzyme activity	inhibitor	–	10 µM	inhibition	7%
Cn1cc(-c2cc(F)cc(N3CCn4c(cc5c4CCCC5)C3=O)c2CO)cc(Nc2ccc(N3CCN(C4COC4)CC3)cn2)c1=O	enzyme activity	inhibitor	–	0.1 µM	inhibition	4%
CC(C)(C)c1cc(C=C(C#N)C#N)cc(Br)c1O	enzyme activity	inhibitor	–	0.5 µM	remaining activity	91.3%
O=C(Nc1cccnn1)N1CCN([C@@H]2CCOc3cc(C(F)(F)F)ccc32)CC1	enzyme activity	inhibitor	–	20 µM	inhibition	-4%
COc1ncccc1-c1cnn2ccc(N3CCN(C(=O)OC(C)C)CC3)nc12	binding	–	competition with immobilised ligand	1 µM	remaining binding	100%
Cc1nn(C)cc1-c1nc2c(N3CCN(Cc4ccc(Cl)cc4)CC3)c(Cl)cnc2[nH]1	binding	–	competition with immobilised ligand	1 µM	remaining binding	100%
CNC1(c2ccccc2Cl)CCCCC1=O (racemic)	enzyme activity	inhibitor	–	30 µM	inhibition	2%
O=c1[nH]c2ccccc2n1C1CCN(Cc2ccc(-c3[nH]c4cc5ncnc5cc4nc3-c3ccccc3)cc2)CC1	cell-free assay	–	–	0.5 µM	remaining signal	112%
